Calls of active or inactive are those of the source. The rule behind the calls is not given here.
Experiments:
[1] = biological target: T1, 25-hydroxyvitamin D-1 alpha hydroxylase, mitochondrial (Mus musculus) (UniProt O35084); test: Substrate activity at mouse CYP27B1 assessed as 1alpha-hydroxylation by measuring ratio of Kcat to Km after 2 mins by reverse-phase HPLC analysis
T1 sequence (whole entry): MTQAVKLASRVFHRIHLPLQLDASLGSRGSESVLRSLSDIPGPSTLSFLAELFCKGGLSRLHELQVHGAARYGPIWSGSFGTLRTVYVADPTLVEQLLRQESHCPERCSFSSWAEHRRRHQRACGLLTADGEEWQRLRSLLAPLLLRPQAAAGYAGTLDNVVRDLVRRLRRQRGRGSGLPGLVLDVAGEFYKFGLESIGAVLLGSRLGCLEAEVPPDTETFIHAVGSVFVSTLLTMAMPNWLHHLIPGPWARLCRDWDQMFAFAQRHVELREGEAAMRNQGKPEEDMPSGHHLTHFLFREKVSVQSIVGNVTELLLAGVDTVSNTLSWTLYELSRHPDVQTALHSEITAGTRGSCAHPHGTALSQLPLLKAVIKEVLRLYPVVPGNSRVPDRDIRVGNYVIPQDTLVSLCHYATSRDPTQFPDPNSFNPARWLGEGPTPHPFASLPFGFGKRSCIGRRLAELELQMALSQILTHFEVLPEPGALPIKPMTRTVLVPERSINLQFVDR
Procedure, shortened: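 Substrates incorporated into dioleoylphosphatidylcholine/cardiolipin vesicles over a range of concentrations and incubated 2 min. Products extracted with dichloromethane and quantified by reverse-phase C18 HPLC. Km and kcat from a Michaelis–Menten fit (±SE of fit); kcat/Km expressed per mmol/mol phospholipid.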

[2] = biological target: T2, Vitamin D3 receptor (Homo sapiens) (UniProt P11473); test: Transactivation of VDR in human HaCaT cells up to 1000 nM after 24 hrs by luciferase reporter gene assay; format: cell-based
T2 sequence (whole entry): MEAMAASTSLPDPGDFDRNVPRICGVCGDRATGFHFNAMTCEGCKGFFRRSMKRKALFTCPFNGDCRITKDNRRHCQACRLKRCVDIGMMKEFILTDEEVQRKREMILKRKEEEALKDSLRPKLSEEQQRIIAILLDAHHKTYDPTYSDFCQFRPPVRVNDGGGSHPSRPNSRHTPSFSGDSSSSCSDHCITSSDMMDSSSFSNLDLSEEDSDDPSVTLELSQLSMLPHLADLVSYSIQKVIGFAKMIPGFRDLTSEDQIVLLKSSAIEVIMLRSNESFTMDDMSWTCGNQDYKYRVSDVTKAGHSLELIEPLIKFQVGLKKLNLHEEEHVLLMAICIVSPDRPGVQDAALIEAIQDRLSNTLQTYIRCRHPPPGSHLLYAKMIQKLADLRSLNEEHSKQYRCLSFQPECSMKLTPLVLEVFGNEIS
Procedure, shortened: (§1)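 Cells were lentivirally transduced with a VDRE-luciferase reporter and selected 1 week with puromycin (1 µg/mL). Seeded at 1000 cells/well in FBS-free medium for 24 h, then treated 24 h with secosteroids in DMSO (0.1% final; 0.1% DMSO as vehicle control). Luciferase read by ONE-Glo. Triplicate per concentration; EC50 reported.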

[3] = Antiinflammatory activity in DBA/1 mouse splenocytes assessed as IFNgamma production at 100 nM after 2 hrs by ELISA (reference value: 731 +/- 15 pg/ml); format: functional, Splenocyte
[4] = Upregulation of LAIR-1 expression in DBA/1 mouse splenocytes at 10^-7 M after overnight incubation by flow cytometric analysis (reference value: 973 +/- 95); format: functional, cell-based; conditions: Splenocyte
Procedure, shortened: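 Splenocytes isolated from DBA/1 mice were cultured overnight with secosteroid at 10−7 M or vehicle control. Cells were stained with fluorochrome-labelled anti-CD4 and anti-LAIR-1 antibodies and analysed by multiparameter flow cytometry, gating on CD4 cells. At least 10 000 cells were counted per sample. Read-out is LAIR-1 mean fluorescence, given as the mean of two separate analyses ± SD.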

[5] = biological target: T2, Vitamin D3 receptor (Homo sapiens); test: Transactivation of VDR in human Caco2 cells up to 1000 nM after 24 hrs by luciferase reporter gene assay; format: cell-based; conditions: Caco-2; procedure, shortened: as §1
[6] = biological target: T3, Vitamin D3 receptor (Homo sapiens, UniProt P11473); test: Transactivation of VDR in human HaCaT cells after 24 hrs by luciferase reporter gene assay; format: cell-based
T3 sequence (P11473 whole entry): T2 sequence (whole entry)

[7] = biological target: T3, Vitamin D3 receptor; test: Transactivation of VDR in human Caco2 cells after 24 hrs by luciferase reporter gene assay; format: cell-based, Caco-2

SMILES | Ratio [1] [min⁻¹] | Activity [2] | Activity [3] [pg/mL] | Flu intensity [4] | Activity [5] | EC50 [6] [µM] | EC50 [7] [µM]
C=C1CC[C@H](O)C/C1=C/C=C1\CCC[C@@]2(C)[C@H]1CC[C@@H]2[C@@](C)(O)CC[C@H](O)C(C)C | 0.71 | inactive | 923 | 1540 | inactive | – | –
C=C1CC[C@H](O)C/C1=C/C=C1\CCC[C@@]2(C)[C@H]1CC[C@@H]2[C@@](C)(O)CC[C@@H](O)C(C)C | 3.9 | inactive | 465 | 1910 | inactive | – | –
C=C1/C(=C\C=C2/CCC[C@]3(C)[C@@H]([C@H](C)OCCC(C)(C)O)CC[C@@H]23)C[C@@H](O)C[C@@H]1O [MAXACALCITOL] | – | – | 356 | 1510 | – | 0.0379 | 0.0408
C=C1/C(=C\C=C2/CCC[C@@]3(C)[C@H]2CC[C@@H]3[C@@](C)(O)CC[C@@H](O)C(C)C)C[C@@H](O)C[C@@H]1O | – | – | 291 | 2100 | – | 0.0649 | 0.0669
C=C1/C(=C\C=C2/CCC[C@@]3(C)[C@H]2CC[C@@H]3[C@@](C)(O)CC[C@H](O)C(C)C)C[C@@H](O)C[C@@H]1O | – | – | 589 | 1820 | – | 0.271 | 0.208
C=C1/C(=C\C=C2/CCC[C@]3(C)[C@@H]([C@H](C)CCCC(C)(C)O)CC[C@@H]23)C[C@@H](O)C[C@@H]1O | – | – | – | 1640 | – | – | –
